The structures appear in SMILES notation. Where “and” joins values, the source holds several entries; their conditions need not be identical. Equal values may be shown once. Calls of active or inactive are those of the source.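 Rule for the calls: active = compounds whose fitted growth inhibition curve reaches half effect at or below twice the top tested dose; inconclusive = flat inhibition between 30 and 70 percent, or poor fit; inactive = the rest.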

Tested on in the first test: not listed separately
Description: C. glabrata growth inhibition on glucose, dose response, glucose medium, plate reader, dry powder, set 4 (AID 624013). To be noted: Candida glabrata growth, glucose medium, OD600, 48 h; at 3 µM (top of the series). An outline of the steps: (§1)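 System: Candida glabrata yeast cells, whole organism / Control set: amphotericin B 10 µM, positive / Signal: optical density at 600 nm (absorbance) / Buffer or medium: CSM-glucose medium / Schedule: compound exposure 48 h at 30 °C, static, humidified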
Turning to `CCOC(=O)N1C(=O)C2(CCCCC2)N(c2ccccc2)C1=S`, the activity change, negative = inhibition was -11.8% (inactive).

In the case of `CCOC(=O)N1C(=O)C2(CCCCC2)N(c2ccc(Cl)cc2)C1=S`, the activity change, negative = inhibition was -19.6% (inactive).

As to `CCOC(=O)N1C(=O)C2(CCCCC2)N(c2ccc(F)cc2)C1=S`, the activity change, negative = inhibition was -16.3% (inactive).

Turning to `CCOC(=O)N1C(=O)C2(CCCCC2)N(c2ccc(C#N)cc2)C1=S`, the activity change, negative = inhibition was -17% (inactive).

As to `CCOC(=O)N1C(=O)C2(CCCCC2)N(c2ccc(C)cc2)C1=S`, the activity change, negative = inhibition is -13.3% (inactive) and -16.5% (inactive).

As to `C/C=C/[C@@H]1[C@H]2C[C@@H](C)CC[C@@H]2C(C)=C[C@H]1C(=O)c1c(O)c(-c2ccc(O)cc2)c[nH]c1=O`, the activity change, negative = inhibition is -2.31% (inactive).

As for `CCOC(=O)N1C(=O)C2(CCCCC2)N(c2cccc(C)c2)C1=S`, the activity change, negative = inhibition is -14.7% (inactive).

The test system of another test is Candida glabrata growth, glucose medium, OD600, 48 h. Described as above.
Conditions: not given
In a few lines:
as §1
Take `CC1/C=C/C=C\C=C\C=C\C=C\C=C\C=C\C(O[C@H]2OC(C)C(O)C(N)C2O)CC2OC(O)(CC(O)CC(O)C(O)CCC(O)CC(O)CC(=O)OC(C)C(C)C1O)CC(O)C2C(=O)O` (stereo partly drawn): the AC50 (usually the midpoint of the concentration-response curve, whichever way the signal moves) was 2120 nM.

(Values after PubChem BioAssay AID624013 (Broad Institute, 2012).)
